Test results: ChEMBL document CHEMBL1150593, “Biologically active polyketide metabolites from an undetermined fungicolous hyphomycete resembling Cladosporium” (2002)
Calls of active or inactive are those of the source. No cut-off for these calls is given here.

Assays:
[1] = test system: Fusarium verticillioides; test: Antimicrobial activity against Fusarium verticillioides NRRL 25457 at 250 ug/disk by standard agar diffusion assay; format: functional, organism-based
[2] = test system: Aspergillus flavus; test: Antimicrobial activity against Aspergillus flavus NRRL 6541 at 250 ug/disk by standard agar diffusion assay; format: functional, organism-based
[3] = test system: Staphylococcus aureus; test: Antimicrobial activity against Staphylococcus aureus ATCC 29213 at 200 ug/disk by standard agar diffusion assay; format: functional; settings: read-out: IZ
In short: (§1)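 Agar diffusion (disk) assay with 200 µg of compound applied per disk against the bacterial strain. The same panel at this loading also included Candida albicans ATCC 90029. Read-out was the zone of growth inhibition, recorded in mm.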

[4] = test system: Bacillus subtilis; test: Antimicrobial activity against Bacillus subtilis ATCC 6051 at 200 ug/disk by standard agar diffusion assay; format: functional; settings: read-out: IZ; in short: as §1

For `CC(O)C(O)CC1OCc2c(O)cccc21` (mixture of isomers; 7b), the Activity [1] was “inactive” and the Activity [2] was “inactive”.
`COc1cc(O)c2c(c1)C(=O)C1=C(C2=O)[C@H](O)[C@@H](O)[C@@](C)(O)[C@@H]1O` [ALTERSOLANOL A] was tested, and the Activity [1] was “inactive”, the zone of inhibition at 200 µg/disc [3] was 31 mm and the Activity [2] was “inactive”. The zone of inhibition at 200 µg/disc [4] was 33 mm.
`CC1(O)C(=O)C=Cc2c1ccc(O)c2CO` (centres undefined) was tested, and the Activity [1] was “inactive” and the Activity [2] was “inactive”.
For `O=C(O)CC1OC(=O)c2c(O)cccc21` (racemic), the Activity [1] was “inactive” and the Activity [2] was “inactive”.
`C[C@H]1O[C@@H]2O[C@H]1C=Cc1cccc(O)c12` [CLADOACETAL A] was tested, and the Activity [1] was “inactive”, the zone of inhibition at 200 µg/disc [3] was 13 mm and the Activity [2] was “inactive”.
With `O=Cc1c(O)cccc1CCC(=O)O` the Activity [1] was “inactive”, the Activity [2] was “inactive” and the zone of inhibition at 200 µg/disc [4] was 22 mm.
In the case of `COc1cc(O)c2c(c1)C(=O)[C@H]1C[C@](C)(O)[C@H](O)C[C@@H]1[C@H]2O` (relative stereo), the Activity [1] is reported as “inactive” and the Activity [2] is reported as “inactive”.
`CC(O)C(O)CC1OCc2c(O)cccc21` (mixture of isomers; 7a) was tested, and the Activity [1] was “inactive” and the Activity [2] was “inactive”.
With `O=C(O)CC1OCc2c(O)cccc21` (racemic) the Activity [1] was “inactive”, the Activity [2] was “inactive” and the zone of inhibition at 200 µg/disc [4] was 8 mm.
In the case of `CC(O)C(O)CC1OC(=O)c2c(O)cccc21` (centres undefined), the Activity [1] is reported as “inactive” and the Activity [2] is reported as “inactive”.
For `COc1cc(O)c2c(c1)C(=O)c1cc(C)c(O)cc1C2=O` [MACROSPORIN], the Activity [1] was “inactive”, the zone of inhibition at 200 µg/disc [3] was 20 mm and the Activity [2] was “inactive”. For the same molecule, the zone of inhibition at 200 µg/disc [4] was 23 mm.
